# Assay results from ChEMBL document CHEMBL1151428, “Capability of 11 antipneumococcal antibiotics to select for resistance by multistep and single-step methodologies” (2007).
# What was measured:
# Assay type in all cases: functional
# Streptococcus pneumoniae [1] = assay: Antimicrobial activity against drug-resistant Streptococcus pneumoniae isolate 3243 after 41 passages with clarithromycin measured after 10 antibiotic-free subculture by multi-step resistance selection technique
# Streptococcus pneumoniae [2] = assay: Antimicrobial activity against drug-resistant Streptococcus pneumoniae isolate 3665 after 26 passages with clarithromycin measured after 10 antibiotic-free subculture by multi-step resistance selection technique
# Streptococcus pneumoniae [3] = assay: Antimicrobial activity against drug-resistant Streptococcus pneumoniae isolate 3009 after 21 passages with gemifloxacin measured after 10 antibiotic-free subculture by multi-step resistance selection technique
# Method in brief: (§1)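 Mutants selected by daily broth passage in subinhibitory drug in cation-adjusted Mueller-Hinton broth with 5% lysed horse blood. Stability was tested by 10 daily passages on blood agar without antibiotic, then macrodilution MIC.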
# Streptococcus pneumoniae [4] = assay: Antimicrobial activity against drug-resistant Streptococcus pneumoniae isolate 3243 after 33 passages with azithromycin measured after 10 antibiotic-free subculture by multi-step resistance selection technique; method in brief: as §1
# Streptococcus pneumoniae [5] = assay: Antimicrobial activity against drug-resistant Streptococcus pneumoniae isolate 37 by NCCLS M7-A7 method
# Streptococcus pneumoniae [6] = assay: Antimicrobial activity against drug-resistant Streptococcus pneumoniae isolate 37 after 14 passages with Telithromycin measured after 10 antibiotic-free subculture by multi-step resistance selection technique
# Streptococcus pneumoniae [7] = assay: Antimicrobial activity against drug-resistant Streptococcus pneumoniae isolate 2527 after 20 passages with azithromycin measured after 10 antibiotic-free subculture by multi-step resistance selection technique; method in brief: as §1
# Streptococcus pneumoniae [8] = assay: Antimicrobial activity against drug-resistant Streptococcus pneumoniae isolate 3009 after 25 passages by multi-step resistance selection technique
# Method in brief: (§2)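 Daily serial passage in subinhibitory drug levels in 1 ml cation-adjusted Mueller-Hinton broth with 5% lysed horse blood; fresh broth for tigecycline. Each day, 10 μl were taken from the tube one to two dilutions below the MIC whose turbidity matched the growth control, and used to set the next MIC. […] MIC by macrodilution.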
# Streptococcus pneumoniae [9] = assay: Antimicrobial activity against drug-resistant Streptococcus pneumoniae isolate 1635 after 49 passages with clarithromycin measured after 10 antibiotic-free subculture by multi-step resistance selection technique
# Streptococcus pneumoniae [10] = assay: Antimicrobial activity against drug-resistant Streptococcus pneumoniae isolate 24 by NCCLS M7-A7 method
# Streptococcus pneumoniae [11] = assay: Antimicrobial activity against drug-resistant Streptococcus pneumoniae isolate 3665 by NCCLS M7-A7 method
# Streptococcus pneumoniae [12] = assay: Antimicrobial activity against drug-resistant Streptococcus pneumoniae isolate 24 after 14 passages with Telithromycin measured after 10 antibiotic-free subculture by multi-step resistance selection technique; method in brief: as §1
# Streptococcus pneumoniae [13] = assay: Antimicrobial activity against drug-resistant Streptococcus pneumoniae isolate 24 after 50 passages with moxifloxacin measured after 10 antibiotic-free subculture by multi-step resistance selection technique; method in brief: as §1
# Streptococcus pneumoniae [14] = assay: Antimicrobial activity against drug-resistant Streptococcus pneumoniae isolate 3274 after 50 passages by multi-step resistance selection technique
# Method in brief: (§3)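 Daily serial passage in subinhibitory drug levels in 1 ml cation-adjusted Mueller-Hinton broth with 5% lysed horse blood; fresh broth for tigecycline. Each day, 10 μl were taken from the tube one to two dilutions below the MIC whose turbidity matched the growth control, and used to set the next MIC. MIC by macrodilution.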
# Streptococcus pneumoniae [15] = assay: Antimicrobial activity against drug-resistant Streptococcus pneumoniae isolate 3009 after 25 passages with clarithromycin measured after 10 antibiotic-free subculture by multi-step resistance selection technique
# Streptococcus pneumoniae [16] = assay: Antimicrobial activity against drug-resistant Streptococcus pneumoniae isolate 3243 after 41 passages by multi-step resistance selection technique; method in brief: as §2
# Streptococcus pneumoniae [17] = assay: Antimicrobial activity against drug-resistant Streptococcus pneumoniae isolate 3676 after 14 passages with Telithromycin measured after 10 antibiotic-free subculture by multi-step resistance selection technique
# Streptococcus pneumoniae [18] = assay: Antimicrobial activity against drug-resistant Streptococcus pneumoniae isolate 1635 after 14 passages with azithromycin measured after 10 antibiotic-free subculture by multi-step resistance selection technique; method in brief: as §1
# Streptococcus pneumoniae [19] = assay: Antimicrobial activity against drug-resistant Streptococcus pneumoniae isolate 2527 after 14 passages with gemifloxacin measured after 10 antibiotic-free subculture by multi-step resistance selection technique; method in brief: as §1
# Streptococcus pneumoniae [20] = assay: Antimicrobial activity against drug-resistant Streptococcus pneumoniae isolate 2527 by NCCLS M7-A7 method
# Streptococcus pneumoniae [21] = assay: Antimicrobial activity against drug-resistant Streptococcus pneumoniae isolate 3009 by NCCLS M7-A7 method
# Streptococcus pneumoniae [22] = assay: Antimicrobial activity against drug-resistant Streptococcus pneumoniae isolate 3243 after 29 passages with Telithromycin measured after 10 antibiotic-free subculture by multi-step resistance selection technique; method in brief: as §1
# Streptococcus pneumoniae [23] = assay: Antimicrobial activity against drug-resistant Streptococcus pneumoniae isolate 1076 after 14 passages with Telithromycin measured after 10 antibiotic-free subculture by multi-step resistance selection technique; method in brief: as §1
# Streptococcus pneumoniae [24] = assay: Antimicrobial activity against drug-resistant Streptococcus pneumoniae isolate 3665 after 38 passages with moxifloxacin measured after 10 antibiotic-free subculture by multi-step resistance selection technique
# Streptococcus pneumoniae [25] = assay: Antimicrobial activity against drug-resistant Streptococcus pneumoniae isolate 1635 by NCCLS M7-A7 method
# Streptococcus pneumoniae [26] = assay: Antimicrobial activity against drug-resistant Streptococcus pneumoniae isolate 3413 after 50 passages by multi-step resistance selection technique; method in brief: as §3
# Streptococcus pneumoniae [27] = assay: Antimicrobial activity against drug-resistant Streptococcus pneumoniae isolate 1077 after 15 passages with Telithromycin measured after 10 antibiotic-free subculture by multi-step resistance selection technique; method in brief: as §1
# Streptococcus pneumoniae [28] = assay: Antimicrobial activity against drug-resistant Streptococcus pneumoniae isolate 3243 after 20 passages with moxifloxacin measured after 10 antibiotic-free subculture by multi-step resistance selection technique; method in brief: as §1
# Streptococcus pneumoniae [29] = assay: Antimicrobial activity against drug-resistant Streptococcus pneumoniae isolate 1076 after 35 passages with moxifloxacin measured after 10 antibiotic-free subculture by multi-step resistance selection technique; method in brief: as §1
# Streptococcus pneumoniae [30] = assay: Antimicrobial activity against drug-resistant Streptococcus pneumoniae isolate 3676 by NCCLS M7-A7 method
# Streptococcus pneumoniae [31] = assay: Antimicrobial activity against drug-resistant Streptococcus pneumoniae isolate 3413 by NCCLS M7-A7 method
# Streptococcus pneumoniae [32] = assay: Antimicrobial activity against drug-resistant Streptococcus pneumoniae isolate 3676 after 44 passages by multi-step resistance selection technique
# Method in brief: (§4)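 Daily serial passage in broth at subinhibitory drug levels: 1 ml cation-adjusted Mueller-Hinton broth with 5% lysed horse blood; fresh broth for tigecycline. Each day 10 μl inoculum taken from the tube one to two dilutions below MIC matching growth-control turbidity, used to set next MIC. Continued until ≥8-fold MIC rise, minimum 14, maximum 50 passages; MIC read by macrodilution.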
# Streptococcus pneumoniae [33] = assay: Antimicrobial activity against drug-resistant Streptococcus pneumoniae isolate 3676 after 50 passages with moxifloxacin measured after 10 antibiotic-free subculture by multi-step resistance selection technique
# Streptococcus pneumoniae [34] = assay: Antimicrobial activity against drug-resistant Streptococcus pneumoniae isolate 1077 after 49 passages with clindamycin measured after 10 antibiotic-free subculture by multi-step resistance selection technique
# Streptococcus pneumoniae [35] = assay: Antimicrobial activity against drug-resistant Streptococcus pneumoniae isolate 3274 by NCCLS M7-A7 method
# Streptococcus pneumoniae [36] = assay: Antimicrobial activity against drug-resistant Streptococcus pneumoniae isolate 3676 after 44 passages with clarithromycin measured after 10 antibiotic-free subculture by multi-step resistance selection technique
# Streptococcus pneumoniae [37] = assay: Antimicrobial activity against drug-resistant Streptococcus pneumoniae isolate 3009 after 18 passages with levofloxacin measured after 10 antibiotic-free subculture by multi-step resistance selection technique; method in brief: as §1
# Streptococcus pneumoniae [38] = assay: Antimicrobial activity against drug-resistant Streptococcus pneumoniae isolate 3274 after 48 passages with Telithromycin measured after 10 antibiotic-free subculture by multi-step resistance selection technique; method in brief: as §1
# Streptococcus pneumoniae [39] = assay: Antimicrobial activity against drug-resistant Streptococcus pneumoniae isolate 1635 after 49 passages by multi-step resistance selection technique; method in brief: as §2
# Streptococcus pneumoniae [40] = assay: Antimicrobial activity against drug-resistant Streptococcus pneumoniae isolate 3413 after 30 passages with Telithromycin measured after 10 antibiotic-free subculture by multi-step resistance selection technique; method in brief: as §1
# Streptococcus pneumoniae [41] = assay: Antimicrobial activity against drug-resistant Streptococcus pneumoniae isolate 3009 after 19 passages with moxifloxacin measured after 10 antibiotic-free subculture by multi-step resistance selection technique; method in brief: as §1
# Streptococcus pneumoniae [42] = assay: Antimicrobial activity against drug-resistant Streptococcus pneumoniae isolate 1076 by NCCLS M7-A7 method
# Streptococcus pneumoniae [43] = assay: Antimicrobial activity against drug-resistant Streptococcus pneumoniae isolate 1077 after 50 passages by multi-step resistance selection technique; method in brief: as §3
# Streptococcus pneumoniae [44] = assay: Antimicrobial activity against drug-resistant Streptococcus pneumoniae isolate 2527 after 50 passages by multi-step resistance selection technique; method in brief: as §2
# Streptococcus pneumoniae [45] = assay: Antimicrobial activity against drug-resistant Streptococcus pneumoniae isolate 1635 after 14 passages with clindamycin measured after 10 antibiotic-free subculture by multi-step resistance selection technique
# Streptococcus pneumoniae [46] = assay: Antimicrobial activity against drug-resistant Streptococcus pneumoniae isolate 1077 by NCCLS M7-A7 method
# Streptococcus pneumoniae [47] = assay: Antimicrobial activity against drug-resistant Streptococcus pneumoniae isolate 1077 after 29 passages with azithromycin measured after 10 antibiotic-free subculture by multi-step resistance selection technique; method in brief: as §1
# Streptococcus pneumoniae [48] = assay: Antimicrobial activity against drug-resistant Streptococcus pneumoniae isolate 3665 after 14 passages with Telithromycin measured after 10 antibiotic-free subculture by multi-step resistance selection technique
# Streptococcus pneumoniae [49] = assay: Antimicrobial activity against drug-resistant Streptococcus pneumoniae isolate 3665 after 26 passages by multi-step resistance selection technique; method in brief: as §4
# Streptococcus pneumoniae [50] = assay: Antimicrobial activity against drug-resistant Streptococcus pneumoniae isolate 3243 by NCCLS M7-A7 method
smiles,measurement,setting,value
CC[C@H]1OC(=O)[C@H](C)[C@@H](O[C@H]2C[C@@](C)(OC)[C@@H](O)[C@H](C)O2)[C@H](C)[C@@H](O[C@@H]2O[C@H](C)C[C@H](N(C)C)[C@H]2O)[C@](C)(OC)C[C@@H](C)C(=O)[C@H](C)[C@@H](O)[C@]1(C)O [CLARITHROMYCIN],MIC,Streptococcus pneumoniae [1],0.25 µg/mL
same,MIC,Streptococcus pneumoniae [2],8 µg/mL
same,MIC,Streptococcus pneumoniae [3],16 µg/mL
same,MIC,Streptococcus pneumoniae [4],0.5 µg/mL
same,MIC,Streptococcus pneumoniae [5],> 64 µg/mL
same,MIC,Streptococcus pneumoniae [6],> 64 µg/mL
same,MIC,Streptococcus pneumoniae [7],16 µg/mL
same,MIC,Streptococcus pneumoniae [8],> 64 µg/mL
same,MIC,Streptococcus pneumoniae [9],> 64 µg/mL
same,MIC,Streptococcus pneumoniae [10],> 64 µg/mL
same,MIC,Streptococcus pneumoniae [11],2 µg/mL
same,MIC,Streptococcus pneumoniae [12],> 64 µg/mL
same,MIC,Streptococcus pneumoniae [13],> 64 µg/mL
same,MIC,Streptococcus pneumoniae [14],0.03 µg/mL
same,MIC,Streptococcus pneumoniae [15],64 µg/mL
same,MIC,Streptococcus pneumoniae [16],0.25 µg/mL
same,MIC,Streptococcus pneumoniae [17],2 µg/mL
same,MIC,Streptococcus pneumoniae [18],> 64 µg/mL
same,MIC,Streptococcus pneumoniae [19],0.016 µg/mL
same,MIC,Streptococcus pneumoniae [20],0.008 µg/mL
same,MIC,Streptococcus pneumoniae [21],16 µg/mL
same,MIC,Streptococcus pneumoniae [22],> 64 µg/mL
same,MIC,Streptococcus pneumoniae [23],> 64 µg/mL
same,MIC,Streptococcus pneumoniae [24],2 µg/mL
same,MIC,Streptococcus pneumoniae [25],0.5 µg/mL
same,MIC,Streptococcus pneumoniae [26],8 µg/mL
same,MIC,Streptococcus pneumoniae [27],> 64 µg/mL
same,MIC,Streptococcus pneumoniae [28],0.004 µg/mL
same,MIC,Streptococcus pneumoniae [29],> 64 µg/mL
same,MIC,Streptococcus pneumoniae [30],4 µg/mL
same,MIC,Streptococcus pneumoniae [31],8 µg/mL
same,MIC,Streptococcus pneumoniae [32],32 µg/mL
same,MIC,Streptococcus pneumoniae [33],4 µg/mL
same,MIC,Streptococcus pneumoniae [34],> 64 µg/mL
same,MIC,Streptococcus pneumoniae [35],0.008 µg/mL
same,MIC,Streptococcus pneumoniae [36],16 µg/mL
same,MIC,Streptococcus pneumoniae [37],8 µg/mL
same,MIC,Streptococcus pneumoniae [38],1 µg/mL
same,MIC,Streptococcus pneumoniae [39],> 64 µg/mL
same,MIC,Streptococcus pneumoniae [40],16 µg/mL
same,MIC,Streptococcus pneumoniae [41],8 µg/mL
same,MIC,Streptococcus pneumoniae [42],> 64 µg/mL
same,MIC,Streptococcus pneumoniae [43],0.008 µg/mL
same,MIC,Streptococcus pneumoniae [44],0.016 µg/mL
same,MIC,Streptococcus pneumoniae [45],0.5 µg/mL
same,MIC,Streptococcus pneumoniae [46],0.016 µg/mL
same,MIC,Streptococcus pneumoniae [47],> 64 µg/mL
same,MIC,Streptococcus pneumoniae [48],2 µg/mL
same,MIC,Streptococcus pneumoniae [49],16 µg/mL
same,MIC,Streptococcus pneumoniae [50],0.016 µg/mL
